The source made the active and inactive calls. The rule behind the calls is not given here.

The nature of experiment [1]: Inhibition of bovine brain tubulin polymerization by turbidimetric analysis. On the set-up: species or system Bos taurus. Put shortly:
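Purified bovine brain tubulin (10 µM) preincubated with varying compound concentrations in glutamate buffer at 30 °C, then cooled to 0 °C. GTP added, mixtures warmed to 30 °C in cuvettes, and assembly followed by turbidity.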

Experiment [2] concerns MCF7. As to the kind of experiment: Antiproliferative activity against human MCF7 cells after 48 hrs by MTT assay. Conditions: MCF7, 48 h. In kind it is functional, cell-based. In a few lines: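 After 24 h at 37 °C, 5% CO₂, compounds were added at preset concentrations for 48 h. MTT (2.5 mg/mL in PBS) was then added for 4 h, followed by 10% SDS–5% isobutyl alcohol–0.01 M HCl overnight at 37 °C. OD read at 570 nm. Triplicate wells per concentration; each assay run at least three times.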

Experiment [3] deals with MCF7. The experiment in a line: Cell cycle arrest in human MCF7 cells assessed as accumulation at G2/M phase at 50 nM after 24 hrs by flow cytometry relative to control. In kind it is functional. Put shortly:
(§1)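 Cells treated at 50 nM or 500 nM for 24 h, collected and fixed overnight in 70% ethanol at −20 °C. After two PBS washes, RNase A (0.5 mg/mL) and propidium iodide (2.5 µg/mL) were added for 30 min. DNA content was measured by flow cytometry and the percentage of cells in each cycle phase was determined.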

Experiment [4] concerns MCF7. The experiment in a line: Cell cycle arrest in human MCF7 cells assessed as accumulation at sub-G1 phase at 50 nM after 24 hrs by flow cytometry relative to control. The class given is functional. In a few lines:
as §1

Experiment [5] concerns MCF7. As to the kind of experiment: Induction of apoptosis in human MCF7 cells assessed as morphological changes at 1 uM after 24 hrs using DAPI staining by fluorescence microscopic analysis. In kind it is functional, cell-based. Put shortly: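 Cells cultured on 6-well plates and treated at 0 or 1.0 µM for 24 h. Fixed in ice-cold 4% paraformaldehyde for 20 min, then permeabilized in 0.1% sodium citrate/0.1% Triton X-100 for 2 min at 4 °C. Stained with DAPI (300 nM) and examined by fluorescence microscopy for nuclear morphology.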

Experiment [6] deals with MCF7. As to the kind of experiment: Cell cycle arrest in human MCF7 cells assessed as accumulation at G2/M phase at 500 nM after 24 hrs by flow cytometry relative to control. The class given is functional. Put shortly: as §1
Experiment [7] has as its system MCF7. As to the kind of experiment: Cell cycle arrest in human MCF7 cells assessed as accumulation at S phase at 50 nM after 24 hrs by flow cytometry relative to control. The class given is functional. In a few lines:
as §1

Experiment [8] has as its system MCF7. As to the kind of experiment: Cell cycle arrest in human MCF7 cells assessed as accumulation at G2/M phase after 24 hrs by flow cytometry. In kind it is functional, cell-based. In a few lines: as §1
The subject of experiment [9] is MCF7. As to the kind of experiment: Cell cycle arrest in human MCF7 cells assessed as accumulation at sub-G1 phase at 500 nM after 24 hrs by flow cytometry relative to control. In kind it is functional. In a few lines: as §1
Experiment [10] deals with MCF7. As to the kind of experiment: Cell cycle arrest in human MCF7 cells assessed as accumulation at S phase at 500 nM after 24 hrs by flow cytometry relative to control. In kind it is functional. In a few lines: as §1
The test system of experiment [11] is MCF7. The experiment in a line: Cell cycle arrest in human MCF7 cells assessed as accumulation at G1 phase at 50 nM after 24 hrs by flow cytometry relative to control. In kind it is functional. Put shortly: as §1
Experiment [12] concerns MCF7. As to the kind of experiment: Cell cycle arrest in human MCF7 cells assessed as accumulation at G1 phase at 500 nM after 24 hrs by flow cytometry relative to control. In kind it is functional. In a few lines:
as §1

Experiment [13] deals with MCF7. The experiment in a line: Cell cycle arrest in human MCF7 cells assessed as accumulation at sub-G1 phase after 24 hrs by flow cytometry relative to control. In kind it is functional. Put shortly:
as §1

Experiment [14] deals with MCF7. The experiment in a line: Cell cycle arrest in human MCF7 cells assessed as accumulation at G1 phase after 24 hrs by flow cytometry relative to control. In kind it is functional. In a few lines:
as §1

The test system of experiment [15] is MCF7. The experiment in a line: Cell cycle arrest in human MCF7 cells assessed as accumulation at S phase after 24 hrs by flow cytometry relative to control. The class given is functional. In a few lines: as §1
The test system of experiment [16] is MCF7. As to the kind of experiment: Cell cycle arrest in human MCF7 cells assessed as accumulation at G2/M phase after 24 hrs by flow cytometry relative to control. The class given is functional. In a few lines: as §1

In the case of `Cc1ccc(/C=C/C(=N/NC(=N)N)c2ccccc2)cc1`, the values for the IC50 in experiment [1] and in experiment [2] were 170 µM and 16 µM, respectively.
`N=C(N)N/N=C(/C=C/c1cccc2ccccc12)c1ccccc1`: the half-inhibitory concentration (IC50) in [1] is 18 µM; in experiment [2], 1.6 µM.
As for `N=C(N)N/N=C(/C=C/c1ccccc1F)c1ccccc1`, the IC50 in experiment [1] was found to be 42 µM; in experiment [2] it was 3.9 µM.
With `N=C(N)N/N=C(/C=C/c1ccccc1)c1ccc(Br)cc1`, the Activity in [3] is 23.38%; in experiment [4] it was 2.63%; in experiment [6], 54.12%; in experiment [7], 14.54%; in experiment [8], “Dose-dependent effect”; in experiment [9], 4.52%. Also, the Activity in experiment [10] was 3.14%; in [11] it was 48.76%; in experiment [12], 1.5%. The IC50 came out at 8.4 µM in [1] and 0.09 µM in experiment [2]. The outcome in experiment [5] was Active.
For `COc1ccc(C(/C=C/c2ccccc2)=N\NC(=N)N)cc1`, the half-maximal inhibitory concentration (IC50) was found to be 130 µM in [1] and 13 µM in experiment [2].
Consider `N=C(N)N/N=C(/C=C/c1ccc(Cl)cc1)c1ccccc1`, for which the concentration for half-maximal inhibition (IC50) in [1] was 14 µM; in [2] it was 0.7 µM.
As for `N=C(N)N/N=C(/C=C/c1cccc([N+](=O)[O-])c1)c1ccccc1`, the IC50 is 85 µM in [1] and 6.5 µM in experiment [2].
Turning to `N=C(N)N/N=C(/C=C/c1ccc(Br)cc1)c1ccccc1`, the IC50 came out at 10 µM in [1] and 0.25 µM in experiment [2].
Turning to `COc1cc2c(c(OC)c1OC)-c1ccc(OC)c(=O)cc1[C@@H](NC(C)=O)CC2` [COLCHICINE], the Activity came out at 14.58% in experiment [13], 8.58% in [14], 8.16% in experiment [15] and 43.11% in [16].
For the compound `N=C(N)N/N=C(/C=C/c1ccccc1)c1ccc(Cl)c(Cl)c1`, the IC50 in experiment [1] stood at 24 µM; in [2], 1.9 µM.
As for `COc1ccccc1/C=C/C(=N/NC(=N)N)c1ccccc1`, the results for the IC50 in [1] and in experiment [2] were 84 µM and 7.2 µM, respectively.
Turning to `N=C(N)N/N=C(/C=C/c1ccccc1)c1ccc(Cl)cc1`, the half-maximal inhibitory concentration (IC50) was found to be 15 µM in experiment [1] and 0.35 µM in experiment [2].
On to `COc1cccc(/C=C/C(=N/NC(=N)N)c2ccccc2)c1`, for which the concentration for half-maximal inhibition (IC50) in experiment [1] stood at 130 µM; in experiment [2], 13 µM.
Consider `N=C(N)N/N=C(/C=C/c1ccccc1)c1ccccc1`, for which the figures for the IC50 in experiment [1] and in [2] were 140 µM and 17 µM, respectively.
Regarding `COc1ccc(/C=C/C(=N/NC(=N)N)c2ccccc2)cc1`, the values for the IC50 in [1] and in experiment [2] were 140 µM and 14 µM, respectively.
As for `N=C(N)N/N=C(/C=C/c1ccc(OCc2ccccc2)cc1)c1ccccc1`, the IC50 in experiment [1] is 16 µM; in [2], 1.2 µM.
On the same counts, the results for `N=C(N)N/N=C(/C=C/c1ccccc1Cl)c1ccccc1` are 55 µM and 4.2 µM.
Take `COc1ccc(/C=C\c2cc(OC)c(OC)c(OC)c2)cc1O` [COMBRETASTATIN A4]: in [1], 2.2 µM corresponded to half-maximal inhibition (IC50).
As for `N=C(N)N/N=C(/C=C/c1ccc(-c2ccccc2)cc1)c1ccccc1`, the IC50 in experiment [1] is 12 µM; in [2], 0.8 µM.
As for `Cc1ccc(C(/C=C/c2ccccc2)=N\NC(=N)N)cc1`, the results for the half-inhibitory concentration (IC50) in experiment [1] and in experiment [2] were 150 µM and 14 µM, respectively.
As for `N=C(N)N/N=C(/C=C/c1cccc(F)c1)c1ccccc1`, the IC50 in [1] was 150 µM; in experiment [2], 16 µM.
With `N=C(N)N/N=C(/C=C/c1ccccc1Br)c1ccccc1`, the IC50 in experiment [1] is 52 µM; in [2], 4.2 µM.
Consider `N=C(N)N/N=C(/C=C/c1ccc(F)cc1)c1ccccc1`, for which the IC50 in experiment [1] turned out to be 28 µM; in experiment [2], 2.5 µM.

Values taken from ChEMBL document CHEMBL1287734, “Synthesis, molecular modeling and biological evaluation of guanidine derivatives as novel antitubulin agents” (Bioorg Med Chem, 2010).
